Bioassay records deposited in PubChem by several laboratories.
Arr AP2 block – blocks beta-arrestin peptide binding to AP2 adaptin; 340,000 tested, 0.31% active; AID 504490; FITC-arrestin peptide / GST-AP2 beads, flow cytometry; AP2 beta2 appendage carries R879A mutation; inhibition, % at 10 µM;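 active means inhibition above a set limit, near 3 SD of compounds lacking own fluorescence, cut at about 54% in these data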;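 further: plate controls were DMSO wells for no effect and 5 µM unlabelled arrestin peptide for full effect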
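System: GST-AP2 R879A glutathione beads. Medium: PBS with 0.05% Tween 20 and 0.1% BSA. Also added: FITC-arrestin peptide, 50 nM. Incubation: 12 min plus 1 h, RT. Measured by: high-throughput flow cytometry of beads, ex 488, em 535 nm. Evaluation: percent drop in bead-associated FITC signal.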
UCH37 inh – inhibitors of human deubiquitinating enzyme UCH37. purified proteasome/UCH37, Ub-AMC cleavage fluorescence. AID 588478. Q9Y5K5. inhibition, % (no concentration beside the values). 330,000 tested, 0.33% active;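 active means mean inhibition over replicate wells above about 20%, limit read from the data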;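 further: 0% = compound-free wells with enzyme and 100% = wells lacking proteasome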
Target sequence (Q9Y5K5 whole entry, looked up): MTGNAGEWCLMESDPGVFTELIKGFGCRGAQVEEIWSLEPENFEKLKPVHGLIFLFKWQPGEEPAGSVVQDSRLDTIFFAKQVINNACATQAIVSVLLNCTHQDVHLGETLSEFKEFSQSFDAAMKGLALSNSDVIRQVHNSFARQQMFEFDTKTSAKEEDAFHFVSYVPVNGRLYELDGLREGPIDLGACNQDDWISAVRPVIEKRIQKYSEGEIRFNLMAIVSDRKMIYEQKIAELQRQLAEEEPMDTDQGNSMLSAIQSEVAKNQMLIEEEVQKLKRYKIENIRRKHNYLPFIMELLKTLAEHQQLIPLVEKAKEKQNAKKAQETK
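System: Proteasome-associated human UCH37 deubiquitinase; Input: 0.15 nM proteasome in added enzyme buffer; Also added: Ub-AMC substrate from 1 µM stock; Incubation: 30 min compound-proteasome preincubation then 25 min substrate reaction, room temperature; Detection: fluorescence, ex 355 nm, em 460 nm; Read-out: % inhibition of Ub-AMC cleavage fluorescence; Benchmarks: no-proteasome and no-compound wells.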
APOBEC3A inh – blocks human APOBEC3A ssDNA deamination; P31941; recombinant A3A, FAM/TAMRA ssDNA deamination fluorescence; inhibition, % at 20 µM; 330,000 tested, 0.41% active; AID 493011;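 active means at least 40% inhibition at 20 µM here, with at most 30% in a related deaminase screen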;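 further: plate controls were A3A with DMSO for no effect and wells lacking A3A enzyme for full effect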
AHR act – human AHR activation; P35869; 320,000 tested, 2.5% active; AID 2796; AHR-responsive luciferase reporter cells, luminescence; activation, % at 5 µM; in the data active means activation above about 47%;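 further: 0% = vehicle wells and 100% = reference agonist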
PolyA inhibitor – yeast polyadenylation inhibition. activity score, % at 12 µM. S. cerevisiae SKY197-pL101 polyadenylation reporter, beta-gal luminescence; efflux-impaired pdr1/pdr3 knockout yeast; score 100 = 6 SD above DMSO. AID 1875. 300,000 tested, 0.02% active;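 active means lowest replicate activity score at least 50, where 100 means six control SD above control mean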;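 further: yeast exposed to compound for 9 h at 30 °C; higher score means more reporter readthrough which indicates perturbed polyadenylation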
APOBEC3G inh – inhibitors of human APOBEC3G DNA deaminase; Q9HC16; recombinant A3G, ssDNA deamination FAM/TAMRA fluorescence; inhibition, % at 20 µM; 330,000 tested, 0.28% active; AID 493012;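 active means inhibition of at least 40% at 20 µM, with no more than 30% in the related APOBEC3A deaminase screen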;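 further: plate controls were DMSO wells with A3G for no effect and wells lacking A3G enzyme for full effect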
AHR act cf – human AHR activation, confirmation. shares compounds with AHR act. 2,300 tested, 87% active. activation, % at 9 µM. human cells, AHR-responsive luciferase reporter, luminescence; in the data active means activation above about 49%;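 further: HepG2 hepatoma cells carrying a DRE-driven firefly luciferase reporter; 0% = vehicle wells and 100% = reference agonist wells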
PXR counter – PXR activation, counter-screen for AHR activators; shares compounds with AHR act; cell-based PXR reporter, luciferase luminescence; activation, % at 11.6 µM; 2,300 tested, 88% active; in the data active means activation above about 11%;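 further: human hepatoma DPX-2 cells expressing full-length human PXR; 0% = DMSO and 100% = reference agonist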
Numbers without * were called inactive. The list is not random: actives were taken first. Their share in the collection is about 3.4%.

For COc1cc(/C=C2/SC(N)=NC2=O)ccc1Oc1ccc([N+](=O)[O-])cc1[N+](=O)[O-] the results were Arr AP2 block -1.7, UCH37 inh 5.1, APOBEC3A inh -3.5, AHR act -1.9, PolyA inhibitor 7.9 and APOBEC3G inh -5.7.
Cc1occc1C(=O)N/N=C/c1c[nH]c2ccccc12 was read as Arr AP2 block 7.3, APOBEC3A inh 6.9, AHR act 123.2*, PolyA inhibitor 4.6, APOBEC3G inh 1.6, AHR act cf 111.6* and PXR counter 23.4*.
For Cc1nn(CC(=O)c2ccc3c(c2)OCCO3)c(=O)c(C#N)c1C the results were Arr AP2 block 7.8, UCH37 inh 2.1, APOBEC3A inh -3.8, AHR act 88.2*, APOBEC3G inh -4.4, AHR act cf 91.2* and PXR counter 17.7*.
O=C(N/N=C/c1c(F)c(F)c(F)c(F)c1F)c1ccc(Cn2cc(Br)cn2)o1 was read as Arr AP2 block -7.7, APOBEC3A inh 0.0, AHR act 5.5, PolyA inhibitor 7.6 and APOBEC3G inh 0.9.
Screening COc1ccc(-n2nc3cc(N)c(Br)cc3n2)cc1 returned Arr AP2 block -6.6, UCH37 inh -2.7, APOBEC3A inh -7.4, AHR act 98.0*, PolyA inhibitor -13.0, APOBEC3G inh -6.2, AHR act cf 124.2* and PXR counter 29.5*.
For NC(=O)c1c(NC(=O)c2ccccc2)sc2c1CCC2 the results were Arr AP2 block -1.3, UCH37 inh -6.6, APOBEC3A inh 5.6, AHR act 124.6*, PolyA inhibitor 11.4, APOBEC3G inh 0.4, AHR act cf 146.1* and PXR counter 24.1*.
Screening CCCCN(CC)CCNC(=O)c1cc2c(-c3ccc(Cl)cc3)nn(C)c2s1 returned Arr AP2 block 17.9, APOBEC3A inh 1.9, AHR act 43.0, PolyA inhibitor 12.4 and APOBEC3G inh -7.9.
For O=C(Nc1cccc(-c2nc3cc(Cl)ccc3o2)c1)C1CCCO1 (stereo not drawn) the results were Arr AP2 block -4.5, UCH37 inh 3.4, APOBEC3A inh -3.5, AHR act 118.3*, PolyA inhibitor 8.5, APOBEC3G inh -6.3 and AHR act cf 126.0*.
Screening O=C(N/N=C/c1c[nH]c2ccccc12)c1cc(Cl)ccc1O returned Arr AP2 block -1.4, APOBEC3A inh -6.0, AHR act 148.5*, PolyA inhibitor 2.0, APOBEC3G inh -10.9, AHR act cf 113.4* and PXR counter 4.5.
`CN1CCN(N=Cc2ccc(Br)cc2)CC1` gave UCH37 inh -0.5.
Screening N#C/C(=C\c1ccc(-c2ccc(F)cc2)o1)C(=O)Nc1nc(-c2cccs2)cs1 returned Arr AP2 block -3.0, UCH37 inh 10.3, APOBEC3A inh 0.3, AHR act 141.7*, PolyA inhibitor -5.7, APOBEC3G inh 0.4, AHR act cf 57.5* and PXR counter 22.0*.
For c1ccc2c(c1)oc1c(Nc3ccc4c(c3)OCCO4)ncnc12 the results were Arr AP2 block 5.4, UCH37 inh -14.3, APOBEC3A inh 4.0, AHR act 95.3*, PolyA inhibitor -25.4, APOBEC3G inh -6.0, AHR act cf 109.7* and PXR counter 18.6*.
`CC(=O)Nc1ccc(C(C)=NNS(=O)(=O)c2ccc(C)cc2)cc1` gave UCH37 inh -1.0.
ONC(=Nc1ccc(Cl)cc1)c1ccc(Cl)cc1 was read as Arr AP2 block -2.2, UCH37 inh 1.1, APOBEC3A inh -1.9, AHR act 117.3*, PolyA inhibitor -3.1, APOBEC3G inh -2.7, AHR act cf 115.2* and PXR counter 12.4*.
Cc1ccc2[nH]c(O)c(N=NC(=O)C(C)n3cnc4ccccc4c3=O)c2c1 (stereo not drawn) was read as Arr AP2 block 8.5, UCH37 inh 7.1, APOBEC3A inh 0.9, AHR act 88.2*, PolyA inhibitor 4.7, APOBEC3G inh 2.6, AHR act cf 69.2* and PXR counter 45.8*.
For CCCNC(=O)c1ccc2c(=O)n(Cc3ccco3)c(=S)[nH]c2c1 the results were Arr AP2 block -7.4, UCH37 inh 2.3, APOBEC3A inh 3.0, AHR act 87.7*, PolyA inhibitor -19.1, APOBEC3G inh -1.7, AHR act cf 70.0* and PXR counter 34.3*.
